Reference: paper PMC12749109 (Nature Communications, 2025)
“Also recorded” adds a separate entry of the source. Read-outs that look alike come from different tables or passages of the source.

Legend:
GALR2 [1] = test: G protein versus β-arrestin2 signaling bias at GALR2; type: cell-based; conditions: for G protein activation / ARRB2 recruitment via GALR2: GALR2, overall statement
GALR1 [2] = test: CRE-luc luciferase; type: cell-based; conditions: HEK293, GALR1, luciferase, 12 h
Summary of the method: (§1)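 HEK293 cells were transfected (Lipofectamine) with empty pcDNA3.1 or GALR plasmid (2 μg) plus CRE, NFAT-RE or SRE luciferase reporter. After 36 h, medium was replaced with serum-free medium containing test peptide, diluted in DMEM from a 1 mM water stock, for 12 h. Luciferase was read 48 h post-transfection. Technical triplicate; mean ± SD; 37 °C, 5% CO2.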

ZO-1, occludin [3] = test: IHC of ZO-1 and occludin in colon, Galr2-KO mice; type: in vivo, mouse; conditions: DSS, compared with Galr2 KO-DSS group
Summary of the method: (§2)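 Colon sections from DSS-treated mice were incubated overnight at 4 °C with anti-ZO-1 (1:1000) or anti-occludin (1:200), then HRP-conjugated secondary antibody. Signal was developed with DAB, sections counterstained with hematoxylin, and staining quantified by image analysis.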

[4] = system: DSS-induced intestinal inflammation; type: in vivo, chicken; conditions: for IBD-related symptoms in DSS-treated chickens: chicken, 4% DSS oral gavage, daily i.p. peptide
Summary of the method: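 Forty 21-day-old male yellow-feathered broilers were split into control, DSS and two peptide groups under 24 h light, with free food and water. DSS groups were gavaged with […] of 4% DSS daily from day 21 to 29. Treated birds got 100 μL of 50 μM peptide i.p. daily. TNF-α, IL-1β and IL-6 were measured by ELISA in jejunum/ileum homogenates (1:9 w/v ice-cold PBS, pH 7.4; 5000 × g, 10 min, 4 °C).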

GALR1 [5] = test: NFAT-luc luciferase; type: cell-based; conditions: HEK293, GALR1, luciferase, 12 h
Summary of the method: as §1

GALR3 [6] = test: SRE-luc luciferase; type: cell-based; conditions: HEK293, GALR3, luciferase, 12 h
Summary of the method: as §1

GALR3 [7] = test: CRE-luc luciferase; type: cell-based; conditions: HEK293, GALR3, luciferase, 12 h
Summary of the method: as §1

DSS-induced colitis [8] = test: H&E histology/HAI and endoscopy, DSS-induced colitis, wild-type mice; type: in vivo; conditions: mouse, 3% DSS, peptide 3 μM daily i.p.
Summary of the method: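 Colons from mice given 3% DSS (8 days) and daily i.p. test peptide (3 μM) were fixed in 4% paraformaldehyde, paraffin-embedded, sectioned and H&E-stained. Sections were scored for epithelial damage, inflammatory infiltration, crypt loss and ulceration; n = 6/group.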

GALR3 [9] = test: DSS-induced colitis in Galr3-KO mice, overall; type: in vivo, mouse; conditions: 3% DSS, cGAL53 3 μM
mGALR2 mutants = test: Tango β-arrestin2 recruitment, binding-site mutants; type: cell-based, mouse
DSS-induced colitis [10] = test: DSS-induced colitis, female mice, overall therapeutic efficacy; type: in vivo, mouse; conditions: female C57BL/6 mice, 2.5% DSS, peptide 3 μM daily i.p.
Summary of the method: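 Female C57BL/6 mice (9–10 weeks, 20 ± 2 g) were randomised into four groups and given 2.5% DSS in drinking water ad libitum for 8 days, with daily i.p. test peptide (3 μM). Body weight was recorded daily. Colon length was measured after sacrifice, and distal colon was fixed in 4% formalin.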

TNBS-induced colitis = TNBS-induced colitis in C57BL/6 mice, overall therapeutic efficacy; type: in vivo, mouse; conditions: TNBS intrarectal, peptide 3 μM
Summary of the method: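 Male C57BL/6 mice (8–12 weeks) under 1.5% isoflurane received 100 μL of 2.5% TNBS (5% TNBS in water mixed 1:1 with ethanol) into the colon lumen. Controls received 50% ethanol only. Test peptide was given at 3 μM. Weight was monitored daily, and mice were killed 72 h after induction for colon length and histology; n = 6/group.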

GALR2 [11] = test: SRE-luc luciferase; type: cell-based; conditions: HEK293, GALR2, luciferase, 12 h
Summary of the method: as §1

GALR1 [12] = test: SRE-luc luciferase; type: cell-based; conditions: HEK293, GALR1, luciferase, 12 h
Summary of the method: as §1

ARRB2 = test: 2% DSS colitis in Arrb2 cKO mice, overall; type: in vivo, mouse; conditions: Arrb2 cKO (gut epithelial) mice, vs AAV control mice
Summary of the method: (§3)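 Male Arrb2fl/fl or Gnaqfl/fl mice (7–8 weeks) were fasted overnight, anaesthetised, and given 100 μL AAV8-Vil-cre or AAV8-Vil-null (1E+11 vg/mL) by catheter 4 cm into the colon. One week later they received 2% DSS in drinking water for 7 days. Read-outs were body weight, DAI, colon length, H&E, serum IL-6/IL-1β ELISA, and colonic Il6/Tnf/Il1b/Tgfb1/Tjp1/Ocln mRNA.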

GALR2 [13] = test: CRE-luc luciferase; type: cell-based; conditions: HEK293, GALR2, luciferase, 12 h
Summary of the method: as §1

GALR2b = test: Tango β-arrestin2 recruitment, HTLA cells; type: cell-based, chicken
Summary of the method: (§4)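 Tango assay used HTLA cells, a HEK293T line expressing a tTA-dependent luciferase reporter and β-arrestin2, transfected with GALR plasmid (2 μg). Test peptide in serum-free DMEM was added 36 h post-transfection for 12 h, then luciferase activity was measured. Mean ± SD.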

GALR3 [14] = test: NFAT-luc luciferase; type: cell-based; conditions: HEK293, GALR3, luciferase, 12 h
Summary of the method: as §1

GALR2 [15] = test: NFAT-luc luciferase; type: cell-based; conditions: HEK293, GALR2, luciferase, 12 h
Summary of the method: as §1

colon transcriptome = test: RNA-seq of colon tissue, DSS-induced colitis mice; type: in vivo; conditions: mouse colon
Summary of the method: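 Total RNA was extracted from mouse colon with Trizol, sequenced on BGIseq500 and mapped to the mouse genome. Data were analysed in R and reported as mean ± SEM.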

DSS-induced colitis [16] = test: DSS-induced colitis in wild-type mice, overall therapeutic efficacy; type: in vivo, mouse; conditions: for alleviation of colitis / intestinal inflammation, overall: chicken and mouse colitis models, overall statement
GALR2 [17] = test: Tango and BRET β-arrestin2 recruitment; type: cell-based
Summary of the method: as §4

Gnaq = test: 2% DSS colitis in Gnaq cKO mice, overall; type: in vivo, mouse; conditions: Gnaq cKO (gut epithelial) mice, vs AAV control mice
Summary of the method: as §3

Caco2 cells = test: RT-qPCR cytokine expression, Caco2 cell inflammation model; type: cell-based, human; conditions: IL-1β + TNF-α; for expression of Il6, Il23 and Tgfb1 induced by IL-1β and TNF-α: RT-qPCR
GALR2 [18] = test: DSS-induced colitis in Galr2-KO mice, overall; type: in vivo, mouse; conditions: Galr2-KO mice (or GALR2 inhibition where stated), cGAL53 3 μM
ZO-1, occludin [19] = test: IHC of ZO-1 and occludin in colon, DSS-induced colitis, wild-type mice; type: in vivo; conditions: mouse colon, 3% DSS, peptide 3 μM daily i.p.
Summary of the method: as §2

intestinal barrier = test: FD4 intestinal permeability, Galr2-KO mice; type: in vivo, mouse; conditions: Galr2-deficient mice, DSS
Summary of the method: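 Mice were fasted 12 h before and during the test, then gavaged with FITC-dextran FD4 (25 mg/mL in 0.05 M PBS) at 20 mL/kg. Plasma was collected 3 h later, diluted 1:2 in PBS, and fluorescence read at excitation 490 nm / emission 520 nm.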

GALR3 [20] = test: Tango β-arrestin2 recruitment, HTLA cells; type: cell-based
Summary of the method: as §4

GALR1 [21] = test: Tango β-arrestin2 recruitment, HTLA cells; type: cell-based
Summary of the method: as §4

[22] = Tolerability of peptide alone in healthy male mice, overall; type: in vivo, mouse; conditions: daily i.p. for six consecutive days
Summary of the method: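 Healthy male mice received daily i.p. test peptide for six consecutive days alongside a saline-injected control group. Body weight, water intake, food intake and colon length were recorded.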

mGALR2 = test: G protein pathway activation, HEK293 luciferase; type: cell-based; conditions: mouse GALR2, vs cGAL53
Summary of the method: as §1

hGALR2 = test: G protein pathway activation, HEK293 luciferase; type: cell-based; conditions: human GALR2, vs cGAL53
Summary of the method: as §1

Row | Substance | bias at GALR2 (GALR2 [1]) | G protein activation / ARRB2 recruitment via GALR2 (GALR2 [1]) | Gs (CRE-luc) activation (GALR1 [2]) | IBD-related symptoms in DSS-treated chickens [4] | Gq (NFAT-luc) activation (GALR1 [5]) | Gi (SRE-luc) activation (GALR3 [6]) | Gs (CRE-luc) activation (GALR3 [7]) | β-arrestin2 recruitment after mutation of predicted unique binding sites (mGALR2 mutants) | Gi (SRE-luc) activation (GALR2 [11]) | Gi (SRE-luc) activation (GALR1 [12]) | therapeutic effects (weight loss, colon shortening, intestinal damage, inflammation) (ARRB2) | Gs (CRE-luc) activation (GALR2 [13]) | Gq (NFAT-luc) activation (GALR3 [14]) | Gq (NFAT-luc) activation (GALR2 [15]) | DSS-changed pathways (KEGG) (colon transcriptome) | expression levels of immune-related genes (colon transcriptome) | alleviation of colitis / intestinal inflammation, overall (DSS-induced colitis [16]) | ability to alleviate weight loss, colon shortening, intestinal damage, inflammation (Gnaq) | concentration giving (similar) anti-inflammatory effect (Caco2 cells) | expression of Il6, Il23 and Tgfb1 induced by IL-1β and TNF-α (Caco2 cells) | also measured
1 | GWTLNSAGYLLGPRRIDHLLMIKEMPIARGREEAPGA-YAVDNHRSFNDKHGFT-NH2 [cGAL53] | β-arrestin2- biased agonizts of GALR2 | significantly enhances the recruitment of ARRB2 to GALR2 | not GALR1 | ameliorated IBD-related symptoms in chickens, manifested as reductions of body weight loss, intestinal bleeding points and tissue damage | not GALR1 | can activate | can activate | affected | can activate; also recorded: activated | not GALR1 | significantly diminished; also recorded: negated the therapeutic effects | can activate; also recorded: activated | can activate | can activate; also recorded: activated | significantly modulated | significantly reduced | superior therapeutic efficacy compared to the conserved GAL29 peptide; also recorded: superior protective effects against DSS-induced inflammation in both chickens and mice; also recorded: alleviates colitis-associated weight loss, colon shortening, bleeding, and inflammation in both chickens and mice; also recorded: greater therapeutic efficacy in treating intestinal inflammation in chickens and mice | significantly reduced | 0.1 µM | reduced | expression of ZO-1 and occludin (ZO-1, occludin [3]): did not increase; IBD-related symptoms in DSS-treated chickens ([4]; listed as GAL53): superior therapeutic efficacy; endoscopic and colon tissue damage scores (DSS-induced colitis [8]): most pronounced improvements; colitis symptoms (GALR3 [9]): significant improvement in colitis symptoms; therapeutic effect in female mice with DSS-induced colitis (DSS-induced colitis [10]): superior therapeutic benefits; TNBS-induced colitis (colon length, histopathological damage) (TNBS-induced colitis): more effective than cGAL29, nearly reversing the colon length and histopathological damage; ARRB2 (β-arrestin2) recruitment (GALR2b): significantly enhanced; inflammation-related pathways (GSVA) (colon transcriptome; compared to cGAL29): significantly greater reductions; colitis symptoms (DSS-induced colitis [16]; WT mice, 3% DSS, cGAL53 3 μM): significant improvement in colitis symptoms; alleviation of colitis / intestinal inflammation, overall (DSS-induced colitis [16]; listed as GAL53): superior protective effects against intestinal inflammation in birds and mammals; also recorded: exerts protective effects in chemical models of IBD; alleviation of colitis / intestinal inflammation, overall (DSS-induced colitis [16]; listed as chicken GAL53): superior efficacy over the conserved GAL29; DSS-induced body weight reduction, colon shortening and DAI increase (DSS-induced colitis [16]; mouse, 3% DSS in drinking water, peptide 3 μM daily i.p.): superior therapeutic efficacy over the shorter galanin variants (cGAL29 and hGAL30); also recorded: superior therapeutic efficacy in mouse colitis compared to cGAL29; ARRB2 (β-arrestin2) recruitment (GALR2 [17]): significantly enhanced; also recorded: preferentially activated ARRB2; colitis symptoms / effects of cGAL53 (GALR2 [18]): abolished in Galr2-deficient mice; also recorded: did not exhibit any change; also recorded: completely abolishes the effects of cGAL53; ZO-1 and occludin protein and mRNA levels (ZO-1, occludin [19]): markedly enhanced; circulating FD4 tracer levels (intestinal barrier): remained unchanged; ARRB2 (β-arrestin2) recruitment (GALR3 [20]): significantly enhanced; ARRB2 (β-arrestin2) recruitment (GALR1 [21]): significantly enhanced; body weight, water and food intake, colon length (tolerability) [22]: neither peptide affected body weight, water, and food intake, nor colon length, indicating good tolerability
2 | GWTLNSAGYLLGPHAVDNHRSFNDKHGFT-NH2 [cGAL29] | G protein- | stronger activation of G protein signaling pathways via GALR2 | not GALR1 | ameliorated IBD-related symptoms in chickens, manifested as reductions of body weight loss, intestinal bleeding points and tissue damage | not GALR1 | can activate | can activate | affected | can activate | not GALR1 | significantly diminished; also recorded: negated the therapeutic effects | more robust activation; also recorded: can activate | can activate | more robust activation; also recorded: can activate | significantly modulated | significantly reduced | alleviated intestinal inflammation symptoms in mouse colitis induced by DSS and TNBS | significantly reduced | 10 µM | reduced | expression of colonic inflammatory factors induced by DSS ([4]; chickens): reduced the expression of colonic inflammatory factors; activation of G protein pathways (mGALR2): more strongly than cGAL53; activation of G protein pathways (hGALR2): more strongly than cGAL53; body weight, water and food intake, colon length (tolerability) [22]: neither peptide affected body weight, water, and food intake, nor colon length, indicating good tolerability
